Among the data in the RNAGym collection of RNA variant scans (doi:10.1126/science.aae0568) are yeast fitness values, retold here.

To fix the notation:
B1: tRNA (parent)
chain: GUUCCGUUGGCGUAAUGGUAACGCGUCUCCCUCCUAAGGAGAAGACUGCGGGUUCGAGUCCCGUACGGAACG

Fewer inactive variants are shown than the library holds.

Variants of B1 are the subject of this data set. As to the kind of experiment: yeast fitness relative to wild type (ratio to wild type); higher = fitter; tRNA-Arg(CCU), competitive growth, 37 C, YPD. The gist of the method: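 For this measurement, the tRNA-Arg(CCU) gene was varied by chemical synthesis at a 3% per-site mutation rate across 69 sites, and each variant was placed at the native genomic locus in Saccharomyces cerevisiae. The pooled strains went through a 24-hour competition in YPD at 37°C in six parallel replicates, with amplicons from start and end populations read by 100-nucleotide paired-end sequencing. Darwinian fitness relative to wild type followed from the change in each genotype's frequency. Genotypes needed ≥ 100 starting reads, and estimates < 0.5 were set to 0.5.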
For the variant A21C C24U A36C A57U, the yeast fitness is ≤ 0.5.
For the variant A21C A69C A70U, the yeast fitness turned out to be 0.686.
In the case of A21C C30U G38A, the yeast fitness was ≤ 0.5.
As for A21C C27U G48C, the yeast fitness was 0.547.
Consider A21C C24U U32A A65C, for which the yeast fitness was ≤ 0.5.
Consider A21G C30G A69C, for which the yeast fitness turned out to be 0.544.
To A21C C34U C49U G63A A69U belongs ≤ 0.5; to A21G C22U A42U A69U, ≤ 0.5.
For A21G A45G C46G, the yeast fitness was 0.802.
The value for A21C C24A C31A U47A was ≤ 0.5; that for A21G C29U A57G was 0.602; that for A21C U28A U32C G68A was ≤ 0.5.
A21C C30G C55G: the yeast fitness is ≤ 0.5.
A21G C29A A37G A42U: the yeast fitness turned out to be 0.516.
For A21C C22A A45U G67A, the yeast fitness was ≤ 0.5.
With A21C C30U C62A, the yeast fitness was 0.644.
For the variant A21C G23A C46G U53C, the yeast fitness is 0.698.
For A21C C24U C29U A36C, the yeast fitness is ≤ 0.5.
Turning to A21C C34U C49U A69U, the yeast fitness was 0.53.
With A21C C24U U32A C61U, the yeast fitness is ≤ 0.5.
On to A21C U26C, for which the yeast fitness was 0.785.
On to A21G C29U G41C C55U G68C, for which the yeast fitness was ≤ 0.5.
To A21C C30A belongs 0.802; to A21C C30U, 0.734.
For A21G C24A A43U A57U C66A, the yeast fitness worked out at 0.574.
As to A21C U35A G50C A69C, the yeast fitness was ≤ 0.5.
Regarding A21C C29A G52A C61U, the yeast fitness was ≤ 0.5.
For A21G A45C C66U, the yeast fitness is 0.555.
In the case of A21C C24U G25C U26G U59A A70C, the yeast fitness was ≤ 0.5.
As for A21C U47A, the yeast fitness turned out to be 0.85.
For the variant A21G C30G G51C, the yeast fitness is ≤ 0.5.
To A21G C24G belongs 0.642; to A21G C24A, 0.661; to A21C C24G C33A A37G A69C, 0.645.
With A21C G48A C55U A65C, the yeast fitness is ≤ 0.5.
Turning to A21G A40C A42U C46U C49U G51A A65C, the yeast fitness was 0.732.
As to A21G C29G C55U A69C, the yeast fitness was ≤ 0.5.
Regarding A21C G23A C24U C31U C49U G67A, the yeast fitness is ≤ 0.5.
A21C C27U C49U: the yeast fitness amounted to 0.679.
As to A21G C27A G67C, the yeast fitness is ≤ 0.5.
Consider A21C U47A C60U G67C A69U, for which the yeast fitness was 0.574.
Take A21G A42C A70U: the yeast fitness was determined as 0.761.
To A21G C31G A45G belongs 0.938; to A21G C27A A37U C46U C66U, ≤ 0.5; to A21G C27U C55A, 0.701.
The value for A21G C31A A42G was 0.561; that for A21C G50C was 0.584; that for A21C G50A was 0.672.
A21G A36U C61U: the yeast fitness was ≤ 0.5.
The value for A21C C22G A42C U47A was ≤ 0.5; that for A21C C46U C61G was ≤ 0.5; that for A21C C30U A36C was ≤ 0.5.
Consider A21C C31G C66U, for which the yeast fitness is ≤ 0.5.
Consider A21C C22U A43U, for which the yeast fitness was 0.538.
On to A21G A45U A65U, for which the yeast fitness worked out at 0.674.
For the variant A21C C29U, the yeast fitness is 0.824.
To A21G A43C A69U A70C belongs 0.762; to A21G C29G U47G, ≤ 0.5.
To A21C U64C belongs 0.835; to A21C C27U C55G, 0.617; to A21C C61G G68A, ≤ 0.5.
As for A21C C27A C33U A69C, the yeast fitness stood at 0.625.
As for A21C U28A, the yeast fitness was 0.738.
To A21G A40C belongs 0.88; to A21G A40G, 0.986; to A21G A40U, 0.914.
Turning to A21C C55G, the yeast fitness was ≤ 0.5.
As to A21C C55A, the yeast fitness came to 0.605.
Consider A21C C55U, for which the yeast fitness was determined as 0.712.
Regarding A21C G25C U26G U59G A65C, the yeast fitness was ≤ 0.5.
As for A21G C29U G39A A45U, the yeast fitness was found to be 0.547.
For A21C C33U A36G G39A G44A C55G U59C, the yeast fitness is ≤ 0.5.
In the case of A21G C22U C29G A45C, the yeast fitness worked out at 0.515.
As for A21C C29U U35A C61G, the yeast fitness was 0.707.
A21C G23A C24U C31U C49U: the yeast fitness was ≤ 0.5.
For A21C U26G A43C, the yeast fitness is ≤ 0.5.
On to A21C G23A A37C U54C, for which the yeast fitness was ≤ 0.5.
In the case of A21C U26G U35A A40U, the yeast fitness was ≤ 0.5.
Turning to A21C C22A U26C, the yeast fitness was ≤ 0.5.
The value for A21G C31G A70G was 0.787.
Take A21C U26C A40G U47C: the yeast fitness is ≤ 0.5.
Take A21G C30A C33G U59A C66U: the yeast fitness was found to be 0.535.
A21C C27U C34U G50C G52C C61U: the yeast fitness was ≤ 0.5.
For the variant A21G C29U G41C A69U, the yeast fitness came to 0.63.
To A21C G23A A37C U54C A65G belongs ≤ 0.5; to A21G C29U C31U, ≤ 0.5.
Take A21C C31A C49U: the yeast fitness came out at 0.734.
As to A21G C30U G68C, the yeast fitness worked out at 0.582.
Consider A21C C31G, for which the yeast fitness was determined as 0.657.
The value for A21G C29A G48C was 0.57.
To A21G C22U C55U belongs 0.567; to A21C C30G C34G, 0.627; to A21G A37C A65U G68C, ≤ 0.5.
A21C C30U C31G C33U C61A: the yeast fitness was ≤ 0.5.
On to A21C C22A C34G G44C C62A, for which the yeast fitness is 0.606.
With A21C C34U A65U, the yeast fitness was ≤ 0.5.
Regarding A21C U32C U64A, the yeast fitness stood at 0.664.
On to A21C C33U, for which the yeast fitness was 0.687.
For A21C G44C A57G G68C, the yeast fitness was found to be 0.66.
For the variant A21C C34U G51C, the yeast fitness is ≤ 0.5.
Regarding A21C G23C G52C A65C, the yeast fitness was ≤ 0.5.
Turning to A21G A40G C61U, the yeast fitness turned out to be 0.654.
Turning to A21C C46A, the yeast fitness was 0.995.
Turning to A21G C22U C24U A37U A45G C46G G68C, the yeast fitness is ≤ 0.5.
The value for A21C C27G U28A C29U C34U A57G G58C was ≤ 0.5.
As for A21C G67U, the yeast fitness is 0.656.
The value for A21G A43C A70U was 0.712; that for A21G C27G C29U U35G was 0.552; that for A21C C22A C24U A36C was ≤ 0.5.
As for A21C A65U G68C, the yeast fitness was ≤ 0.5.
As for A21C C34G C60A, the yeast fitness is ≤ 0.5.
To A21C A65U G67A belongs 0.543; to A21C C66U, 0.757; to A21C C66G, 0.609.
Take A21G A70U: the yeast fitness stood at 1.
Take A21G A42U C66U: the yeast fitness is 0.56.
For the variant A21G A43C, the yeast fitness came to 0.966.
Consider A21G A43G, for which the yeast fitness was found to be 1.04.
As to A21C G44C G56A G63C G68A A69G, the yeast fitness was ≤ 0.5.
In the case of A21C U26C C34G G44A C46A C55G G58A U59C A69U, the yeast fitness came to 0.625.
The value for A21G A36G G38C C62G was ≤ 0.5; that for A21C C22U C31U C33U G67A was ≤ 0.5.
As to A21G A65C, the yeast fitness is 0.924.
To A21G A65U belongs 0.848; to A21G C24U A36U C66U A69U, ≤ 0.5; to A21C C24G A65C G67C, 0.718.
Regarding A21C C62U A65C, the yeast fitness worked out at 0.654.
Regarding A21C C22A C24U U32A C62G, the yeast fitness was ≤ 0.5.
A21C G48A: the yeast fitness is 0.854.
For A21G C29U A45U G67U, the yeast fitness is ≤ 0.5.
Consider A21C U32C C46U, for which the yeast fitness came out at 0.849.
To A21C C27A G50C belongs ≤ 0.5; to A21C C33G A37U U64G, 0.617.
The value for A21C C31G C33G G44A C66U was 0.526; that for A21C C46G C55U was 0.523; that for A21G C22U U32C C33A A37G A57C was ≤ 0.5.
As to A21G C24G G48C, the yeast fitness is ≤ 0.5.
A21G C30G C55U: the yeast fitness stood at 0.682.
For the variant A21G A45C U59C, the yeast fitness amounted to 0.732.
Turning to A21C G25C U26G U59A, the yeast fitness is ≤ 0.5.
A21G C29U C34U C55A C60G: the yeast fitness was ≤ 0.5.
In the case of A21G C27U G38C G68C, the yeast fitness is ≤ 0.5.
The value for A21G C27G C31G was 0.523.
Take A21G A40U G52C C55A C66G: the yeast fitness amounted to 0.539.
For A21C G68C, the yeast fitness amounted to 0.67.
Turning to A21C C27G C46A C55G, the yeast fitness is ≤ 0.5.
A21C C49G: the yeast fitness worked out at 0.732.
Consider A21C C49U, for which the yeast fitness turned out to be 0.824.
The value for A21C C49A was 0.742.
Turning to A21C U53G C62U G68C, the yeast fitness is ≤ 0.5.
As for A21C C60A A69G, the yeast fitness is ≤ 0.5.
Regarding A21G C22U C30G G51A, the yeast fitness was 0.538.
As to A21C C34U U35C, the yeast fitness was ≤ 0.5.
As for A21G A36U C49A, the yeast fitness is ≤ 0.5.
For the variant A21C C55U A69C, the yeast fitness is ≤ 0.5.
The value for A21C A65G was 0.863.
For the variant A21C A65U, the yeast fitness came to 0.697.
Consider A21C A65C, for which the yeast fitness came out at 0.677.
A21C A57G A69G: the yeast fitness is ≤ 0.5.
To A21G C24G A37U C49A belongs ≤ 0.5; to A21G C31U A37G C62G, ≤ 0.5.
For A21C A57G G67A, the yeast fitness is ≤ 0.5.
A21G A36G A42U A57G: the yeast fitness is ≤ 0.5.
As to A21C U32C A40G, the yeast fitness turned out to be 0.557.
As to A21C U35A, the yeast fitness stood at 0.601.
On to A21C C22A C30U G48C, for which the yeast fitness was ≤ 0.5.
To A21G C22U A43C belongs 0.57.
